Test results as given in ChEMBL document CHEMBL1122715, “beta-Lapachone: synthesis of derivatives and activities in tumor models” (1984).
Values after ≈ are worked out from the molar mass of the structure shown.

Legend:
Mus musculus = experiment: Maximum tolerated dose (MTD, po) in uninfected NMRI mice
[1] = test system: Avian myeloblastosis virus; experiment: In vitro inhibition of RNA dependent DNA polymerase of Avian myeloblastosis virus (AMV); type: functional; conditions: read-out: ED50
Method in brief: (§1)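 Reverse transcriptase activity assayed with poly(rA)·oligo(dT) or poly(rC)·oligo(dG) template-primer (20 μg/mL) and [³H]dTTP or [³H]dGTP substrate (20 μM, […]); inhibition read as loss of labelled nucleotide incorporation.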

[2] = test system: Rauscher murine leukemia virus; experiment: In vitro inhibition of RNA dependent DNA polymerase of Rauscher leukemia virus (RLV); type: functional; conditions: read-out: ED50
Method in brief: as §1

Compound | MTD (Mus musculus) | EC50 [1] | EC50 [2]
Cc1ccc2c(c1)C(=O)C(=O)C1=C2OC(C)(C)CC1 | >2500 mg/kg |  | 
CCC1(CC)CCC2=C(O1)c1ccccc1C(=O)C2=O | 2500 mg/kg | 2 µg/mL (≈ 7.4 µM) | 
O=C1C(=O)c2ccccc2C2=C1CCC1(CCCC1)O2 | >2500 mg/kg | 3 µg/mL (≈ 11.2 µM) | 
COc1cc2c(cc1OC)C1=C(CCC(C)(C)O1)C(=O)C2=O | >1250 mg/kg | 5 µg/mL (≈ 16.5 µM) | 
O=C1C(=O)c2ccccc2C2=C1CCC1(CCCCC1)O2 | >2500 mg/kg | 3 µg/mL (≈ 10.6 µM) | 
O=C1C(=O)c2ccccc2C2=C1CCC1(CCCCCC1)O2 |  | 15 µg/mL (≈ 50.6 µM) | 
O=C1C(=O)c2ccccc2C2=C1CCC(c1ccccc1)O2 (stereo unspecified) | >2500 mg/kg | < 2 µg/mL | 
CC1(C)CCC2=C(O1)c1ccc(Cl)cc1C(=O)C2=O | >2500 mg/kg |  | 
CC1(c2ccccc2)CCC2=C(O1)c1ccccc1C(=O)C2=O (stereo unspecified) | >2500 mg/kg | 2 µg/mL (≈ 6.57 µM) | 2 µg/mL (≈ 6.57 µM)
CC1(C)CCC2=C(O1)c1ccccc1C(=O)C2=O [LAPACHONE] | 1250 mg/kg | < 2 µg/mL | < 2 µg/mL
CCC1(C)CCC2=C(O1)c1ccccc1C(=O)C2=O (stereo unspecified) | 125 mg/kg | < 2 µg/mL | 
